Source: PubChem BioAssay
Compounds with a hit are over-represented: about 4% of the library has one in this group of screens.
DAGLB inhibitor – DAGLB lipase inhibitors, primary screen, biochemical, fluorescence, HTS. HEK293T DAGLB membrane lysate, EnzChek fluorogenic substrate. AID 504411, 2011. Diacylglycerol lipase-beta (Homo sapiens), Q8NCG7. 340,000 tested, 0.059% active. inhibition, % at 5.17 µM; in the data active = inhibition above about 34%;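 also: 0% = enzyme with vehicle and 100% = wells lacking enzyme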
TAAR1 agonist – human TAAR1 agonists, primary screen, Fluo-8 calcium fluorescence, CHO RD-HGA16 cells; Trace amine-associated receptor 1 (Homo sapiens), Q96RJ0; vehicle wells 0%, saturating PEA agonist 100%; activation, % at 3 µM; 360,000 tested, 0.99% active; AID 624467, 2012;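 active = activation above the mean activation of all test compounds in the run plus 3 SD, cut at about 38% in these data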
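Test system: RD-HGA16 (CHO) cells co-expressing Gα16 and hTAAR1 / Benchmarks: DMSO vehicle as 0%, PEA at EC100 as 100% / Repeats: no replicates (n 1) / Measure: % activation from peak over basal fluorescence ratio, DMSO-to-PEA scaled / Timing: 17-24 h plating, Fluo-8 75 min 37 °C, 30 min RT / Technique: kinetic Fluo-8 calcium fluorescence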
TAAR1 antag – human TAAR1 antagonists, primary screen, Fluo-8 calcium fluorescence, CHO RD-HGA16 cells | Trace amine-associated receptor 1 (Homo sapiens), Q96RJ0 | antagonist | inhibition, % at 3 µM | 360,000 tested, 1.5% active;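 active = inhibition above a per-plate cutoff, the mean inhibition of test compounds on that plate plus 3 SD, cut at about 49% in these data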;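 also: 0% = DMSO plus EC80 beta-PEA response and 100% = DMSO alone without agonist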
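Material: CHO RD-HGA16 cells bearing hTAAR1; compound dosing: one-point dosing, 3 µM nominal final; schedule: dye loading 75 min at 37 °C, then 30 min room temperature; measured by: calcium fluorescence with Fluo-8; control set: vehicle and agonist controls; replication: n of 1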
GPR7 antag – GPR7 receptor antagonists, primary screen, cell-based, fluorescence, single concentration; inhibition, % at 4.4 µM; AID 1861, 2009; GPR7-expressing cells, fluorescence antagonist assay; 290,000 tested, 1.1% active; in the data active = inhibition above about 16%, passing the limit was not always enough;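 also: cells stimulated with the agonist NPW; 0% = agonist with vehicle and 100% = vehicle without agonist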
Target sequence (P48145 whole entry, looked up): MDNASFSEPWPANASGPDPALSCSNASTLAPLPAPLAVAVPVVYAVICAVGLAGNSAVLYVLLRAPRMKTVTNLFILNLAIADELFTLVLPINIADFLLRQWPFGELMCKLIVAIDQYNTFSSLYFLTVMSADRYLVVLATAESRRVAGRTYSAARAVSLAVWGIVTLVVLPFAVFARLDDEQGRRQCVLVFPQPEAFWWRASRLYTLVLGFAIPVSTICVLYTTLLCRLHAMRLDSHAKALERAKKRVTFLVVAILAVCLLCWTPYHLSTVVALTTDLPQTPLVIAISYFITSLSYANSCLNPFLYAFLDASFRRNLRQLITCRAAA
MPTP inh – mitochondrial permeability transition pore inhibitors, primary screen, biochemical, isolated mouse mitochondria, absorbance. Ca2+ swelling absorbance, 30 min. inhibition, % at 10 µM. 360,000 tested, 1.4% active. AID 602449, 2012;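 active = inhibition of 50% or more, scaled per plate between neutral and stimulator controls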;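 also: 0% = DMSO wells given calcium and 100% = 1 mM EGTA wells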
* hit, by the source's call; . = no result given; ! = not confirmed by another sample.

SMILES	DAGLB inhibitor	TAAR1 agonist	TAAR1 antag	GPR7 antag	MPTP inh
COC(=O)c1ccc(CNC(=O)c2ccc(S(=O)(=O)N(C)c3ccccc3OC)cc2)cc1	-1.8	21.0	57.0*	.	0.9
C=CCCC1CN(CC=C)S(=O)(=O)c2c(F)cccc2O1 (centres undefined)	.	1.5	-10.4	.	.
Cc1c(C(=O)NCC2COc3ccccc3O2)oc2ccc(S(=O)(=O)N3CCOCC3)cc12 (centres undefined)	-7.2	33.3	58.1*	-9.2	2.7
CCOc1ccc(-c2[nH]ncc2Oc2ccccc2OCC)c(O)c1	-5.8	17.3	49.4*	-9.8	7.7
C[C@@H](NC(=O)[C@@H]1CCCN1C(=O)OC(C)(C)C)c1ccccc1	.	4.3	-30.8	.	0.9
O=C(COC(=O)c1cc(Br)ccc1O)Nc1ccc2c(c1)OCCO2	-4.1	14.3	51.0*	.	-1.5
COc1cccc(CN(C)C(=O)c2cc(-c3ccc(OC)c(OC)c3)nc3ccccc23)c1	-5.7	3.5	50.7*	8.6	0.8
COCCOc1ccc(C(F)(F)F)cc1NC(=O)c1ccccc1	-1.8	3.1	10.8	-7.2	15.4
O=C(Nn1c(O)c(C=C2N=c3ccccc3=N2)sc1=S)c1ccccc1	5.5	37.9*	48.4	9.9	-0.7
CCCCNc1c(-c2ccc(-c3ccc(OC)cc3)c(OC)c2)nc2ccccn12	1.9	7.1	72.5*	.	1.8
N#C/C(=C/c1ccc(N2CCOCC2)o1)c1ccc(Br)cc1	-1.9	29.0	57.1*	-3.4	9.1
Fc1ccccc1CCNc1c2c(nc3ncnn13)CCCC2	1.4	30.5	1.0	-8.1	0.0
C[C@H](c1ccccc1)N1C[C@@H](COCc2ccccc2)Oc2cccc(F)c2S1(=O)=O	.	1.9	9.5	.	.
C=CC[C@@H](CC(=O)N[C@@H](CO)Cc1ccccc1)C(=O)N[C@H](COC(=O)[C@@H](CC=C)CC(=O)OC(C)(C)C)Cc1ccccc1	0.4	0.0	-3.1	.	0.2
Cc1ccc2ccccc2c1C(O)c1ncc(-c2ccccc2)[nH]1 (centres undefined)	.	10.3	-0.2	.	1.1
CCC(C)(C(=O)NC1CCCC1)N(C(=O)CNC(C)=O)c1ccccc1 (centres undefined)	-1.5	5.9	-17.4	19.2*	0.8
COc1cc(OC)cc(C(=O)N2CCCC(c3nc(-c4ccc(C)o4)no3)C2)c1 (centres undefined)	-5.0	1.1	-29.4	-17.5	-2.8
CC(CCc1ccc(O)cc1)NCCC(c1ccccc1)c1ccccc1 (centres undefined)	0.7	35.7	47.7	14.0	8.4
O=C(COC(=O)Cc1c[nH]c2ccccc12)Nc1ccccc1	0.0	3.4	8.7	-2.4	-0.3
Cc1ccc(C)c(Sc2ccc(NC(=O)CCl)cc2)c1	.	2.2	7.9	12.0	.
CC(C)c1ccc(NC(=O)Nc2nc(C(N)c3ccccc3)cs2)cc1 (centres undefined)	.	45.1*	9.9	.	5.4
C#Cc1ccc(NC(=O)C2(C)CCN2C(=O)CC(c2ccccc2)c2ccccc2)cc1 (centres undefined)	.	-0.2	-21.9	.	-0.1
CC(=O)N(c1ccccc1)c1ccccc1[N+](=O)[O-]	-1.1	1.6	4.8	.	-1.5
COc1ccccc1C(O)(c1ccccc1)c1ccccc1OC	-6.0	0.0	5.4	.	0.3
CCC(=O)N1CCN(c2ccc(Cl)cc2NC(=O)Cc2ccccc2)CC1	-1.4	4.2	-7.7	16.7*	2.0
COc1cc(/C=C/C(=O)c2ccc3c(c2)OCO3)cc(Cl)c1O	-3.7	56.4*	43.4	17.5	0.5
O=C1NC(=S)S/C1=C\c1cc(Cl)cc(Cl)c1O	33.6	39.8*	65.1*	.	7.6
Cc1ccc(SCc2c(C(=O)N/N=C/c3cccs3)nnn2-c2nonc2N)cc1	-3.5	8.0	62.1*	.	0.2
CCCCOc1ccc(S(=O)(=O)NNC(=O)c2cc3ccccc3o2)cc1	-0.3	5.5	41.6	-9.4	35.9
CCOC(=O)c1ccc(NC(=O)c2nc[nH]c2C(=O)N[C@@H](C)CO)cc1	-0.3	0.8	5.4	.	-0.5
